Test results from ChEMBL document CHEMBL1799970, “Dipyrimidine amines: a novel class of chemokine receptor type 4 antagonists with high specificity” (J Med Chem, 2010).
Activity calls are given as the source filed them. The rule behind the calls is not given here. Where a SMILES comes first, the peptide text is derived from it. Bridges are numbered along the chain shown (N, C = ends). [ ]: non-standard residue; d: D form. 2Nal = N[C@@H](Cc1ccc2ccccc2c1)C(=O)O; Cit = NC(=O)NCCC[C@H](N)C(=O)O

What was measured:
[1] = molecular target: T1, C-X-C chemokine receptor type 4 (Homo sapiens, UniProt P61073); experiment: Displacement of biotinylated-TN14003 from CXCL12 binding site of CXCR4 in human MDA-MB-231 cells assessed as concentration required to inhibit >50% using rhodamine staining; type: cell-based
T1 sequence (P61073 whole entry): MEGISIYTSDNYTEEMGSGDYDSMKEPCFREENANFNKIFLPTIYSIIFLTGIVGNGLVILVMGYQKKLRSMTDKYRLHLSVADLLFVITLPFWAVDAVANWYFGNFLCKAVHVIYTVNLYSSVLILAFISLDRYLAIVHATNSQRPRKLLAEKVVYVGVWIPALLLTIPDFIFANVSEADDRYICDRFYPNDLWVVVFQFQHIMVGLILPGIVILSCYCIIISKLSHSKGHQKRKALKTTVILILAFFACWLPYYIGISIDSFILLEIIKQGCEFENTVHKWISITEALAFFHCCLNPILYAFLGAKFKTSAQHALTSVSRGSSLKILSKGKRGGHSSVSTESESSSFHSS
Summary of the method: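 MDA-MB-231 cells preincubated with compound at 1, 10, 100, 1000 nM, fixed in 4% formaldehyde, incubated with 50 nM biotinylated peptide antagonist then streptavidin-rhodamine; EC is lowest concentration blocking >50% of binding.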

[2] = molecular target: T1, C-X-C chemokine receptor type 4; experiment: Antagonist activity at CXCR4 in human MDA-MB-231 cells assessed as inhibition of CXCL12-mediated cell invasion at 100 nM by […] cell invasion assay; type: functional, cell-based
[3] = molecular target: T1, C-X-C chemokine receptor type 4; experiment: Antagonist activity at CXCR4 in human MDA-MB-231 cells assessed as inhibition of CXCL12-mediated cell invasion at 10 nM by […] cell invasion assay; type: functional, cell-based
[4] = tested on: Mus musculus; experiment: Antiinflammatory activity in C57BL/6L mouse assessed as inhibition of carrageenan-induced paw edema at 10 mg/kg, ip administered 30 mins before carrageenan challenge measured after 76 hrs; type: functional; details: for inhibition in vivo at 10 mg/kg: route intraperitoneal
[5] = molecular target: T1, C-X-C chemokine receptor type 4; experiment: Antagonist activity at human CXCR4 expressed in human U87 cells expressing CD4 assessed as inhibition of CXCL12-induced cAMP production pretreated for 15 mins before forskolin challenge by TR-FRET analysis; type: functional, cell-based, U-87MG ATCC
[6] = molecular target: T2, C-C chemokine receptor type 3 (Homo sapiens) (UniProt P51677); experiment: Antagonist activity at human CCR3 expressed in human U87 cells expressing CD4 assessed as inhibition of CCL5-induced cAMP production pretreated for 15 mins before forskolin challenge by TR-FRET analysis; type: functional, cell-based; details: U-87MG ATCC
T2 sequence (whole entry): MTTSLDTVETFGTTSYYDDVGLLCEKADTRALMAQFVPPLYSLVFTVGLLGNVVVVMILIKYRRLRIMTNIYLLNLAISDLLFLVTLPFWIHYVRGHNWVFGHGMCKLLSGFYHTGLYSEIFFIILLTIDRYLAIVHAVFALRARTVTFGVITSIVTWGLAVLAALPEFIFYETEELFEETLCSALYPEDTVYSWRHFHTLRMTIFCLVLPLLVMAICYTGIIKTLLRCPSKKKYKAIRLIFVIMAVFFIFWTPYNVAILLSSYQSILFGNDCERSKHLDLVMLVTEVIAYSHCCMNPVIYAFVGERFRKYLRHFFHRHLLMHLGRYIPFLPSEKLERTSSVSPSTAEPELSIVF
Summary of the method: (§1)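 U87CD4CCR3 or U87CD4CCR5 cells pretreated with compound 15 min at room temperature, then stimulated with 150 ng/mL CCL5 in presence of 5 µM forskolin; cAMP measured by TR-FRET LANCE kit.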

[7] = molecular target: C-C chemokine receptor type 5 (Homo sapiens) (UniProt P51681); experiment: Antagonist activity at human CCR5 expressed in human U87 cells expressing CD4 assessed as inhibition of CCL5-induced cAMP production pretreated for 15 mins before forskolin challenge by TR-FRET analysis; type: functional, cell-based; details: U-87MG ATCC; summary of the method: as §1
C-C chemokine receptor type 5 (Homo sapiens), sequence (P51681 whole entry, looked up): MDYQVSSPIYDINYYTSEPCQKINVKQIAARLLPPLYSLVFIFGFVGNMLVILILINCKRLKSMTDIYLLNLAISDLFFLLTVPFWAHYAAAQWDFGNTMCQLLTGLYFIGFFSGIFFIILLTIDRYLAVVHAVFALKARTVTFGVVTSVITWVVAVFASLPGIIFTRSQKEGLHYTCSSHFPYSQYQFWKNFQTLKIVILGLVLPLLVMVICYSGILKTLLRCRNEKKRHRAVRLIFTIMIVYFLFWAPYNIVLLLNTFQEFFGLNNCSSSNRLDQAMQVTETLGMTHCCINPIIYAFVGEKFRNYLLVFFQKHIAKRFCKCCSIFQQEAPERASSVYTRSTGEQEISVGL

[8] = tested on: MDA-MB-231; experiment: Antiangiogenic activity against human MDA-MB-231 cells xenografted in nude mouse assessed as hemoglobin level at 10 mg/kg, sc measured after 10 days by […] plug assay; type: functional; details: route subcutaneous; for inhibition in vivo at 10 mg/kg: Mus musculus, MDA-MB-231, sc, 240 h
Summary of the method: (§2)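 Nude mice, two s.c. flank plugs each (6 mice/group): 2×10^5 MDA-MB-231 cells in 0.5 mL growth factor-reduced Matrigel with compound mixed at 1 µM. From next day, daily s.c. dosing between plugs (10 mg/kg; peptide 300 µg/kg). Day 10 plugs excised, homogenized in water; supernatant with Drabkin's solution, 52 °C 10 min then RT 20 min, A540.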

[9] = tested on: Mus musculus; experiment: Protection against bleomycin-induced lung injury in mouse assessed as decrease in interstitial structural distortion at 10 mg/kg, ip administered 1 day before bleomycin treatment and daily for 20 days by hematoxylin and eosin staining; type: functional, organism-based; design: dose 10 mg/kg
Summary of the method: (§3)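 Mice, 10/group, anesthetized with isoflurane; 4 U/kg bleomycin in 100 µL PBS instilled intratracheally. Dosing i.p. (10 mg/kg, 300 µg/kg, or saline) from 1 day before bleomycin, daily for 20 days. Lungs harvested day 20, H&E-stained sections examined microscopically.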

[10] = tested on: Mus musculus; experiment: Protection against bleomycin-induced lung injury in mouse assessed as decrease in alveolar structural distortion at 10 mg/kg, ip administered 1 day before bleomycin treatment and daily for 20 days by hematoxylin and eosin staining; type: functional, organism-based; design: dose 10 mg/kg; summary of the method: as §3
[11] = tested on: Mus musculus; experiment: Protection against bleomycin-induced lung injury in mouse assessed as decrease in lung fibrosis at 10 mg/kg, ip administered 1 day before bleomycin treatment and daily for 20 days by hematoxylin and eosin staining; type: functional; design: scale not given: the % may be the effect or the level left; details: route intraperitoneal; summary of the method: as §3
[12] = Antimetastatic activity against HGF/TGF-beta/CXCR4/MMP2 expressing human OMM 2.3 cells xenografted in nude mouse eye assessed as decrease in number of hepatic micrometastases at 10 mg/kg, ip administered 3 days after tumor implantation QD for 28 days by hematoxylin and eosin staining; type: functional; design: scale not given: the % may be the effect or the level left; details: route intraperitoneal
Summary of the method: (§4)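 Female nude mice, 10/group; 1×10^6 OMM2.3 cells into posterior chamber of right eye day 0. Daily i.p. dosing (10 mg/kg or 300 µg/kg in 0.1 mL 45% cyclodextrin) from day 3; vehicle controls; tumor eyes enucleated day 7. Day 28 livers formalin-fixed, H&E; micrometastases (<100 µm) counted in six central sections, averaged per section.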

[13] = Half life in iv dosed mouse; type: ADME, organism-based; details: in vivo
[14] = tested on: Mus musculus; experiment: Antiinflammatory activity in C57BL/6L mouse assessed as inhibition of carrageenan-induced paw edema at 300 ug/kg, ip administered 30 mins before carrageenan challenge measured after 76 hrs; type: functional, organism-based
[15] = tested on: MDA-MB-231; experiment: Antiangiogenic activity against human MDA-MB-231 cells xenografted in nude mouse assessed as hemoglobin level at 300 ug/kg, sc measured after 10 days by […] plug assay; type: functional, organism-based; summary of the method: as §2
[16] = tested on: Mus musculus; experiment: Protection against bleomycin-induced lung injury in mouse assessed as decrease in interstitial structural distortion at 300 ug/kg, ip administered 1 day before bleomycin treatment and daily for 20 days by hematoxylin and eosin staining; type: functional, organism-based; summary of the method: as §3
[17] = tested on: Mus musculus; experiment: Protection against bleomycin-induced lung injury in mouse assessed as decrease in alveolar structural distortion at 300 ug/kg, ip administered 1 day before bleomycin treatment and daily for 20 days by hematoxylin and eosin staining; type: functional, organism-based; summary of the method: as §3
[18] = tested on: Mus musculus; experiment: Protection against bleomycin-induced lung injury in mouse assessed as decrease in lung fibrosis at 300 ug/kg, ip administered 1 day before bleomycin treatment and daily for 20 days by hematoxylin and eosin staining; type: functional; design: scale not given: the % may be the effect or the level left; summary of the method: as §3
[19] = Antimetastatic activity against HGF/TGF-beta/CXCR4/MMP2 expressing human OMM 2.3 cells xenografted in nude mouse eye assessed as decrease in number of hepatic micrometastases at 300 ug/kg, ip administered 3 days after tumor implantation QD for 28 days by hematoxylin and eosin staining; type: functional; design: scale not given: the % may be the effect or the level left; summary of the method: as §4

SMILES	EC [1] [nM]	inhibition [2] [%]	inhibition [3] [%]	inhibition in vivo at 10 mg/kg [4] [%]	also measured
Fc1ccccc1NCc1ccc(CNc2ccccc2F)cc1	100	58	32	–	–
c1ccc(NCc2ccc(CNc3ncccn3)cc2)cc1	–	–	–	20	–
Fc1cnc(Cl)nc1NCc1ccc(CNc2ccnc(NCCN3CCOCC3)n2)cc1	1	100	84	> 50	IC50 [5]: 0.8 nM; inhibition [6]: inactive; inhibition [7]: inactive; Activity [8]: 70%; Activity [9]: Active; Activity [10]: Active; Activity [11]: 55%; Activity [12]: 50%; half-life [13]: 15 min
c1ccc(NCc2ccc(CNc3ccccc3)cc2)cc1	–	64	54	–	–
Fc1cnc(NCc2ccc(CNc3ncc(F)cn3)cc2)nc1	1	75	75	–	–
Fc1ccccc1NCc1ccc(CNc2ncccn2)cc1	–	62	41	–	–
Fc1cnc(NCc2ccc(CNc3nccc(C(F)(F)F)n3)cc2)nc1	1	93	73	20	inhibition in vivo at 10 mg/kg [8]: > 30%
c1cnc(NCc2ccc(CNc3cccc(N4CCCC4)c3)cc2)nc1	10	78	41	–	–
c1ccc(NCc2ccc(CNc3ncccn3)cc2)nc1	100	64	58	–	–
N=C(N)NCCC[C@H](NC(=O)[C@@H]1CSSC[C@H](NC(=O)[C@H](Cc2ccc3ccccc3c2)NC(=O)[C@H](CCCNC(=N)N)NC(=O)[C@@H](N)CCCNC(=N)N)C(=O)N[C@@H](Cc2ccc(O)cc2)C(=O)N[C@@H](CCCNC(N)=O)C(=O)N[C@@H](CCCCN)C(=O)N[C@H](CCCCN)C(=O)N2CCC[C@H]2C(=O)N[C@@H](Cc2ccc(O)cc2)C(=O)N[C@@H](CCCNC(=N)N)C(=O)N[C@@H](CCCNC(N)=O)C(=O)N1)C(N)=O (H-RR[2Nal]CY[Cit]K[dK]PYR[Cit]CR-NH2; disulfide 4-13)	–	–	–	–	inhibition [14]: Active; inhibition [15]: Active; Activity [16]: Active; Activity [17]: Active; Activity [18]: 85%; Activity [19]: 50%
Fc1cccc(NCc2ccc(CNc3ncccn3)cc2)n1	–	80	53	> 50	inhibition in vivo at 10 mg/kg [8]: > 30%
COc1nccc(NCc2ccc(CNc3ccnc(OC)n3)cc2)n1	10	65	24	–	inhibition in vivo at 10 mg/kg [8]: > 30%
Fc1ccc(NCc2ccc(CNc3ccc(F)cn3)cc2)nc1	100	68	45	–	–
CCOCCN1CCN(C(=O)c2cnc(NCc3ccc(CNc4ncc(F)cn4)cc3)nc2C(F)(F)F)CC1	1	95	34	20	IC50 [5]: 5.4 nM; inhibition [6]: inactive; inhibition [7]: inactive; inhibition in vivo at 10 mg/kg [8]: > 30%
Clc1cccc(NCc2ccc(CNc3ncccn3)cc2)n1	1	100	100	> 50	inhibition in vivo at 10 mg/kg [8]: > 30%
Fc1cccc(NCc2ccc(CNc3cccc(F)n3)cc2)n1	100	85	55	–	–
c1cnc(NCc2ccc(CNc3ccc(N4CCCC4)cc3)cc2)nc1	1	82	57	–	–
Clc1nc(Cl)nc(NCc2ccc(CNc3nc(Cl)nc(Cl)n3)cc2)n1	10	82	61	–	–
c1cnc(NCc2ccc(CNc3ccccc3N3CCCC3)cc2)nc1	100	73	61	–	–
c1ccc(NCc2ccc(CNc3ccccn3)cc2)nc1	–	–	–	–	IC50 [5]: 1.8 nM; inhibition [6]: inactive; inhibition [7]: inactive; inhibition [4]: Active
Fc1nccc(NCc2ccc(CNc3ccnc(F)n3)cc2)n1	1	81	65	–	–
COc1ncc(F)c(NCc2ccc(CNc3nc(OC)ncc3F)cc2)n1	1	100	77	20	–
Clc1ccc(NCc2ccc(CNc3ncccn3)cc2)nc1	10	100	82	20	–
